Laboratory results from ChEMBL document CHEMBL1151302, “Cytotoxic and leishmanicidal aminoglycosteroids and aminosteroids from Holarrhena curtisii” (J Nat Prod, 1998).
Values after ≈ are worked out from the molar mass of the structure shown. Values belong to the molecule of their own block, whether it stands above or below them.

How the values were obtained:
P388 [1] = assay: Cytotoxicity against vincristine-resistant mouse P388 cells after 3 days by MTT assay; format: functional, cell-based; conditions: P388, 72 h
Procedure, shortened: (§1)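 Cells were kept in MEM with 10% fetal calf serum and kanamycin; the P-388/VCR line also received 0.5 μg/mL vincristine. Cells were seeded at 20 000 cells/mL and tested at eight concentrations, starting from 25 μg/mL in the well. After 3 days of culture, living cells were counted by MTT staining. Each experiment was run three times.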

P388 [2] = assay: Cytotoxicity against adriamycin-resistant mouse P388 cells after 3 days by MTT assay; format: functional, cell-based; conditions: P388, 72 h; procedure, shortened: as §1
P388 [3] = assay: Cytotoxicity against mouse P388 cells after 3 days by MTT assay; format: functional, cell-based; conditions: P388, 72 h; procedure, shortened: as §1
HL-60 = assay: Cytotoxicity against human HL60 cells after 3 days by MTT assay; format: functional, cell-based; conditions: HL-60, 72 h; procedure, shortened: as §1
Leishmania donovani = assay: Antileishmanial activity against Leishmania donovani promastigotes after 6 to 7 hrs; format: functional, organism-based
Procedure, shortened: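 Promastigotes were maintained in 199 medium with 10% fetal calf serum and kanamycin. They were plated at 10 000 cells/mL and exposed to four sample concentrations, starting from 25 μg/mL in the well.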

Structure (SMILES): CC(=O)[C@H]1CC[C@]2(O)[C@@H]3CC[C@H]4C[C@H](N)CC[C@]4(C)[C@H]3CC[C@]12C
IC50 (P388 [1]): 3.4 µg/mL (≈ 10.2 µM) | IC50 (P388 [2]): 8.6 µg/mL (≈ 25.8 µM) | IC50 (P388 [3]): 3.6 µg/mL (≈ 10.8 µM) | IC50 (HL-60): 10.1 µg/mL (≈ 30.3 µM) | IC50 (Leishmania donovani): 6.25 µg/mL (≈ 18.7 µM)

Structure (SMILES): CN[C@H]1[C@@H](OC)C[C@H](O[C@H]2CC[C@@]3(C)[C@@H](CC[C@@H]4[C@@H]3CC[C@]3(C)[C@H](C(C)=O)CC[C@]43O)C2)O[C@@H]1C
IC50 (P388 [1]): 10.1 µg/mL (≈ 20.5 µM) | IC50 (P388 [2]): 10.4 µg/mL (≈ 21.2 µM) | IC50 (P388 [3]): 17 µg/mL (≈ 34.6 µM) | IC50 (HL-60): 0.01 µg/mL (≈ 0.0203 µM) | IC50 (Leishmania donovani): 6.25 µg/mL (≈ 12.7 µM)

Structure (SMILES): CO[C@H]1C[C@H](O[C@H]2CC[C@@]3(C)[C@@H](CC[C@@H]4[C@@H]3CC[C@]3(C)[C@@H](C(C)=O)CC[C@]43O)C2)O[C@H](C)[C@H]1N
IC50 (P388 [1]): 3.5 µg/mL (≈ 7.33 µM) | IC50 (P388 [2]): 11.5 µg/mL (≈ 24.1 µM) | IC50 (P388 [3]): 4 µg/mL (≈ 8.37 µM) | IC50 (HL-60): 2.6 µg/mL (≈ 5.44 µM) | IC50 (Leishmania donovani): 1.56 µg/mL (≈ 3.27 µM)

Structure (SMILES): CN[C@H]1[C@@H](OC)C[C@H](O[C@H]2CC[C@@]3(C)[C@@H](CC[C@@H]4[C@@H]3CC[C@]3(C)[C@@H](C(C)=O)CC[C@]43O)C2)O[C@@H]1C [HOLACURTINE]
IC50 (P388 [1]): 2.8 µg/mL (≈ 5.69 µM) | IC50 (P388 [2]): 3.4 µg/mL (≈ 6.91 µM) | IC50 (P388 [3]): 4.2 µg/mL (≈ 8.54 µM) | IC50 (HL-60): 0.86 µg/mL (≈ 1.75 µM) | IC50 (Leishmania donovani): 1.56 µg/mL (≈ 3.17 µM)

Structure (SMILES): CC(=O)[C@H]1CC[C@H]2[C@@H]3CC=C4C[C@H](N)CC[C@]4(C)[C@H]3CC[C@]12C [HOLAMINE]
IC50 (P388 [1]): 0.83 µg/mL (≈ 2.63 µM) | IC50 (P388 [2]): 0.85 µg/mL (≈ 2.69 µM) | IC50 (P388 [3]): 0.91 µg/mL (≈ 2.88 µM) | IC50 (HL-60): 0.2 µg/mL (≈ 0.634 µM) | IC50 (Leishmania donovani): 0.39 µg/mL (≈ 1.24 µM)

Structure (SMILES): CO[C@H]1C[C@H](O[C@H]2CC[C@@]3(C)C(=CC[C@@H]4[C@@H]3CC[C@]3(C)[C@@H](C(C)=O)C[C@H](O)[C@]43O)C2)O[C@H](C)[C@H]1N [HOLACURTINOL]
IC50 (P388 [1]): 10 µg/mL (≈ 20.3 µM) | IC50 (P388 [2]): 10.4 µg/mL (≈ 21.2 µM) | IC50 (P388 [3]): 16 µg/mL (≈ 32.5 µM) | IC50 (HL-60): 2.6 µg/mL (≈ 5.29 µM) | IC50 (Leishmania donovani): 6.25 µg/mL (≈ 12.7 µM)

Structure (SMILES): CO[C@H]1C[C@H](O[C@H]2CC[C@@]3(C)[C@@H](CC[C@@H]4[C@@H]3CC[C@]3(C)[C@H](C(C)=O)CC[C@]43O)C2)O[C@H](C)[C@H]1N
IC50 (P388 [1]): 10.2 µg/mL (≈ 21.4 µM) | IC50 (P388 [2]): 13.5 µg/mL (≈ 28.3 µM) | IC50 (P388 [3]): 10.5 µg/mL (≈ 22 µM) | IC50 (HL-60): 0.21 µg/mL (≈ 0.44 µM) | IC50 (Leishmania donovani): 6.25 µg/mL (≈ 13.1 µM)

IC50 (Leishmania donovani): > 1.56 µg/mL
Structure (SMILES): CC(=O)[C@H]1C[C@H](O)[C@H]2[C@@H]3CC=C4C[C@H](N)CC[C@]4(C)[C@H]3CC[C@@]21C
IC50 (P388 [1]): 1.4 µg/mL (≈ 4.22 µM) | IC50 (P388 [2]): 3.6 µg/mL (≈ 10.9 µM) | IC50 (P388 [3]): 4.1 µg/mL (≈ 12.4 µM) | IC50 (HL-60): 1.2 µg/mL (≈ 3.62 µM)
